Data set [1] relates to HepG2 cells. The experiment in a line: MTT assay, HepG2. The data set is classed as cell-based, human. To be noted: read-out: IC50 HepG2, 72 h treatment. The essentials:
(§1)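 Cells grown in DMEM with 10% FBS, penicillin and streptomycin, seeded at 5 × 10^3 per well for 24 h. Test compound added at 0, 1.56, 3.125, 6.25, 12.5, 25, 50 or 100 μM for 72 h. MTT (5 mg/mL stock) added for 4 h; medium replaced by DMSO; absorbance read at 490 nm for IC50.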

Data set [2] relates to MDA-MB-231 cells. Briefly: MTT assay, MDA-MB-231. The data set is classed as cell-based, human. The settings on record: read-out: IC50 MDA-MB-231, 72 h treatment. The essentials: as §1
In data set [3] the test system is MCF-7 cells. Briefly: MTT assay, MCF-7. The data set is classed as cell-based, human. The settings on record: read-out: IC50 MCF-7, 72 h treatment. The essentials:
as §1

For data set [4], the system named is A549 cells. The experiment in a line: MTT assay, A549. The data set is classed as cell-based, human. To be noted: read-out: IC50 A549, 72 h treatment. The essentials: as §1
Data set [5] relates to HaCaT cells. Briefly: MTT assay, HaCaT normal cells. The data set is classed as cell-based, human. To be noted: read-out: IC50 HaCaT, 72 h treatment, normal cell line. The essentials:
as §1

In data set [6] the test system is HUVECs. The experiment in a line: Tube formation assay. The data set is classed as cell-based. The settings on record: 5 and 10 μM, 6 h, VEGF 200 ng/mL. The essentials: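 Matrigel thawed at 4 °C for 24 h, coated into prechilled wells and set at 37 °C for at least 60 min. HUVECs (3 × 10^4) plated in DMEM with VEGF (200 ng/mL) plus test compound (0, 5, 10 μM) for 6 h at 37 °C. Tube networks imaged and analysed.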

In data set [7] the test system is MDA-MB-231 cells in zebrafish xenografts. The experiment in a line: Zebrafish xenograft breast cancer model. The data set is classed as in vivo. To be noted: 5 μM, 72 h. The essentials: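 DiI-labelled MDA-MB-231 cells (10^7 cells/mL; 50–500 cells) microinjected into the perivitelline space near the SIVs of Tg(fli1:EGFP) zebrafish embryos at 48 hpf. Xenografted fish kept 10 per well in 2 mL aquaculture water with 0 or 5 μM test compound for 72 h. Fluorescence imaging every 24 h; n = 10/group.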

Data set [8] is described as follows: Octanol/water partition coefficient. The data set is classed as physicochemical. To be noted: room temperature. The essentials: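 Lipophilicity taken as Po/w = Ao/Aw. Test compound concentrations in the octanol and water phases measured from electronic absorption spectra.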
The subject of data set [9] is MDA-MB-231 cells. Briefly: Immunofluorescence of paxillin and F-actin. The data set is classed as cell-based, human. The settings on record: 5 and 10 μM, 24 h. The essentials:
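MDA-MB-231 cells on cover glass, exposed to test compound (0, 5, 10 μM) for 24 h, then fixed in 4% formaldehyde 25 min and blocked in 5% BSA 30 min. Stained with rabbit monoclonal anti-paxillin (1:100, 60 min), Alexa Fluor 488 anti-rabbit (1:200, 30 min), rhodamine phalloidin for F-actin (1:100, 30 min) and DAPI (0.5 μg/mL, 8 min). PBS washes between steps; confocal imaging.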

The subject of data set [10] is MDA-MB-231 cells. Briefly: Comet assay. The data set is classed as cell-based, human. The settings on record: 5 and 10 μM.
Data set [11] has as its system transgenic Tg(fli1a:EGFP) zebrafish embryos. Briefly: Angiogenic effect in vivo, transgenic zebrafish embryos. To be noted: 5.0 μM, compared with PTK787.
For data set [12], the system named is MDA-MB-231 cells. The experiment in a line: Wound-healing assay. The data set is classed as cell-based, human. The settings on record: 72 h. The essentials: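 MDA-MB-231 cells (1 × 10^5/well) grown to >85% confluence, then scratched with a pipette tip. Treated with test compound (0, 2, 4 μM). The same field imaged every 24 h. Migration rate taken as scratch filling, averaged over 10 fields; N = 8. Means ± SEM; one-way ANOVA.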

Data set [13] has as its system MDA-MB-231 cells. Briefly: FITC-conjugated gelatin invasion assay. The data set is classed as cell-based, human. The settings on record: 5 μM, 24 h. The essentials: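 MDA-MB-231 cells (2 × 10^5 per well) treated with 0 or 5 μM test compound, plated on FITC-gelatin-coated coverslips, and incubated 24 h at 37 °C. Gelatin degradation (dark holes) imaged by laser confocal microscopy; invasive percentage derived. Means ± SEM; one-way ANOVA versus control.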

In data set [14] the test system is MDA-MB-231 cells. Briefly: TUNEL assay. The data set is classed as cell-based, human. The settings on record: 20 μM. The essentials: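 MDA-MB-231 cells given test compound (0, 10, 20 μM). Fixed in 4% p-formaldehyde in PBS 30 min; permeabilised with 0.3% Triton X-100 in PBS (25 °C, 8 min). TUNEL reaction mixture applied 1 h, then DAPI (0.5 μg/mL, 37 °C, 8 min) in the dark. Read by fluorescence microscopy.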

Several values for one entry are separate records, joined by “and”; a condition that tells them apart may be missing. Identical values can stand only once.

For `N.N.[Cl][Pt][Cl]` [Cis-platin, cisplatin, reference compound], the IC50 in [1] was 15.5 ± 0.4 µM; in data set [2], 20.9 ± 1.9 µM; in data set [3], 86.6 ± 5.9 µM; in data set [4] it was 21.1 ± 0.2 µM; in data set [5] it was 7.1 ± 0.5 µM.
Consider “[Ru(bpy)2(7-BEDPPZ)](ClO4)2 [Ru(bpy)2BEDPPZ]”, for which, in [6], the “tube formation of HUVECs” value was “inhibited notably”. Also, the “metastasis of MDA-MB-231 cells into blood vessels” value in [7] was “scarce MDA-MB-231 cells were found in the blood vessel”. Also, the “number of MDA-MB-231 cells in zebrafish (proliferation)” value in data set [7] (versus control) is “notably reduced”. Moreover, the “total area of SIV (tumor angiogenesis)” value in data set [7] (versus control) is “obviously less than that in the control group”. Also, in [8], the logPo/w was −0.87. Further, the “quantity of paxillin (focal adhesions)” value in [9] is on record as “decreased quantity of paxillins”. In addition, the “stress fibers (F-actin)” value in data set [9] is recorded as “inhibited”. For the same compound, the IC50 in [1] is 97.5 ± 4.4 µM; in data set [2], ~17.2 µM and 17.2 µM; in [3], 74.9 ± 3.5 µM; in data set [4] it was 20 ± 0.7 µM; in data set [5], 47.2 ± 2.6 µM. Moreover, in [10], the “endogenous DSBs (olive tail moment, comet assay)” value is listed as “extremely increased”. For the same compound, in [10] (24 h), the “percentage of γH2AX focal positive cells” value is on record as “obviously increased”. In [11], the ISV formation inhibition entry was “more effectively inhibited ISV formation than PTK787”. The wound-healing rate result in data set [12] (2 μM, versus control) is “less than half of the control group”; in [12] (4 μM), “further decreased”. In addition, in [13], the “invasive capability (FITC-gelatin degradation)” value is “markedly suppressed”. In addition, in [14], the “apoptotic cells (TUNEL)” value is listed as “many apoptotic cells were observed”.
For “[Ru(bpy)2(7-CH3-DPPZ)](ClO4)2 [Ru(bpy)2MDPPZ]”, the logPo/w in data set [8] is −2.17. In addition, the IC50 in data set [1] was above 100 µM; in data set [2] it was above 100 µM; in data set [3] it was 9.7 ± 6.1 µM; in [4], 93.3 ± 4.1 µM; in [5], above 100 µM.
As to [Ru(bpy)2DPPZ](ClO4)2, the logPo/w in data set [8] is recorded as −1.87. Also, the IC50 in [1], in data set [2], in data set [3], in data set [4] and in data set [5] was above 100 µM each time.
“[Ru(bpy)2(DPPN)](ClO4)2 [Ru(bpy)2BnDPPZ]”: the logPo/w in [8] is −1.65. For the same compound, the IC50 in data set [1] was 23 ± 1.1 µM; in data set [2], above 100 µM; in [3] it was above 100 µM; in data set [4], 32.5 ± 1.6 µM; in [5], above 100 µM.

The values above are taken from article PMC6297906 (Computational and Structural Biotechnology Journal, 2018).
